Assay [1] relates to Prunus dulcis. The assay can be described thus: Binding affinity to almond beta-glucosidase expressed in Escherichia coli BL21 (DE3) at 100 uM by fluorescence assay. Summed up: (§1)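 E. coli BL21(DE3) lysate (1 mg/mL protein by BCA) spiked with varying amounts of almond β-glucosidase. Probe added as 4 or 10 µL of a 1 mM stock in 100 µL, in HEPES/NaCl pH 7.4. Photolabeling at 366 nm, 30 min, 4 °C, then fluorescein-N3 click. SDS–PAGE with fluorescence scan and silver stain.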

Assay [2] is described as follows: Displacement of PNPG from almond beta-glucosidase by UV spectroscopy. Set-up: species or system Prunus dulcis. Summed up:
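Almond β-glucosidase with p-nitrophenyl β-D-glucopyranoside (0.2–5 mM) in 0.1 M acetate buffer pH 5.0, 150 µL wells. After 15 min at 37 °C, p-nitrophenol read at 405 nm. Ki derived by varying both inhibitor and substrate concentrations.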

For assay [3], the target named is T1, Beta-glucosidase (Homo sapiens, UniProt Q9HCG7).
T1 sequence (Q9HCG7 whole entry): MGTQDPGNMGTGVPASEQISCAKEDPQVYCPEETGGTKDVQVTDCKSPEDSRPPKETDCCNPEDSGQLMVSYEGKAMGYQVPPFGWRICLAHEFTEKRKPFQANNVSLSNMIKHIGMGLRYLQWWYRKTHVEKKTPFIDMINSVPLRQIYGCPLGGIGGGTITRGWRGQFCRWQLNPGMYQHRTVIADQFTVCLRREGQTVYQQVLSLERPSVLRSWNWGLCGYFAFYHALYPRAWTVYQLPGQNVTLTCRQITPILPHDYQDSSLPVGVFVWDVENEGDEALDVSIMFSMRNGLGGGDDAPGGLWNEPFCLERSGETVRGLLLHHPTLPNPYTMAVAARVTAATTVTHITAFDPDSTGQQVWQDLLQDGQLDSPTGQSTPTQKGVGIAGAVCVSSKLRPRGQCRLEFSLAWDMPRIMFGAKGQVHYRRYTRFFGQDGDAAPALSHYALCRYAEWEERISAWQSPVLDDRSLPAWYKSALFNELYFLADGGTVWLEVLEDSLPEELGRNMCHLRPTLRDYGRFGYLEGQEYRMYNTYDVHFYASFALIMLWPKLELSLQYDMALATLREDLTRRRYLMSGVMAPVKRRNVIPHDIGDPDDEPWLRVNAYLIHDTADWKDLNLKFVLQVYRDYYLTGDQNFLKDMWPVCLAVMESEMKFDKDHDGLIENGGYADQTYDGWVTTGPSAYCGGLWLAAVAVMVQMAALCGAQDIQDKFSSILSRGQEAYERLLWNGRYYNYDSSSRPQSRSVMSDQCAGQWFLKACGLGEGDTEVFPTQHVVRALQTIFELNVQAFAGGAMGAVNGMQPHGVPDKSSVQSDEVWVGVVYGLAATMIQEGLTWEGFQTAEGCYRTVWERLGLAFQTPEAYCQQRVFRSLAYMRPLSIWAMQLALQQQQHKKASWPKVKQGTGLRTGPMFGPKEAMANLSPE
The assay can be described thus: Displacement of 4-methylumbelliferyl from non-lysosomal GBA2 by fluorimetry.

Assay [4] has as its target T2, Lysosomal acid glucosylceramidase (Homo sapiens) (UniProt P04062).
T2 sequence (whole entry): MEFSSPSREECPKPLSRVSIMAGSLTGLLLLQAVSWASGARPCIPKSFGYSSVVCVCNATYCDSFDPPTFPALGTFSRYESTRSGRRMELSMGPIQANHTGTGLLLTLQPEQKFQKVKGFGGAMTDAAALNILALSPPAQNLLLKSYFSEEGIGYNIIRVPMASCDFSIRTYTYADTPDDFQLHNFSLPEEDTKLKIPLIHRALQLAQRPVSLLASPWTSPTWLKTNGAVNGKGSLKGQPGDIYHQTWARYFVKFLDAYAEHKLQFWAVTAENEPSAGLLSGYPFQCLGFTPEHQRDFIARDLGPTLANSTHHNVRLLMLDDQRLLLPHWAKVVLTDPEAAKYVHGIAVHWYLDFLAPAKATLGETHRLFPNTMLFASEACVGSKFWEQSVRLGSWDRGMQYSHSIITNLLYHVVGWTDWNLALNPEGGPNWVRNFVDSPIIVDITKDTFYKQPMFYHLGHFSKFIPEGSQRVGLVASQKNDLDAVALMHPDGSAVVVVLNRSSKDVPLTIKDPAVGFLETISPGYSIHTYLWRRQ
Put plainly: Displacement of deoxynojirimycin from human GBA at 5 uM by fluorescence assay. The gist of the method:
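Competition labeling: Ceredase with probe plus 0, 0.5, 5 or 25 µL of 1 mM deoxynojirimycin stock in 50 µL, 50 mM HEPES pH 6.1. UV irradiation at 366 nm for 30 min at 4 °C, then fluorescein-N3 click and SDS–PAGE fluorescence read-out.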

Assay [5] addresses T2, Lysosomal acid glucosylceramidase (Homo sapiens). Put plainly: Binding affinity to human GBA at 0.1 to 10 uM by fluorescence assay. The gist of the method: (§2)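 Ceredase (human placental GBA) photolabeled in 50 µL with probe at 10, 5, 3, 1, 0.5 or 0.1 µM in 50 mM HEPES pH 6.1. UV 366 nm, 30 min, 4 °C. Then CuSO4/TCEP click with fluorescein-N3 for 16 h at 4 °C, denaturation at 95 °C, SDS–PAGE and fluorescence scanning.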

Assay [6] addresses T3, Lysosomal acid glucosylceramidase (Homo sapiens, UniProt P04062).
T3 sequence (P04062 whole entry): T2 sequence (whole entry)
Put plainly: Displacement of 4-methylumbelliferyl from human GBA by fluorimetry.

Assay [7] deals with T2, Lysosomal acid glucosylceramidase (Homo sapiens). Put plainly: Binding affinity to human GBA at 0.1 uM by fluorescence assay. Summed up: as §2
For assay [8] the target is unchanged. Put plainly: Binding affinity to human GBA at 10 uM by fluorescence assay. The gist of the method:
as §2

Assay [9] deals with Prunus dulcis. The assay can be described thus: Binding affinity to almond beta-glucosidase at 40 uM after 30 mins by fluorescence assay. The gist of the method:
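Almond β-glucosidase from a 1 mg/mL stock, with probe added from a 1 mM stock in 5% DMSO/water, in 50 mM HEPES, 150 mM NaCl, pH 7.4. UV irradiation at 366 nm for 30 min at 4 °C; a non-irradiated control was kept dark. Then CuSO4/TCEP click with fluorescein-N3 for 1 h at rt. SDS–PAGE, fluorescence scan, then silver stain.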

The subject of assay [10] is Prunus dulcis. Put plainly: Binding affinity to almond beta-glucosidase expressed in Escherichia coli BL21 (DE3) at 40 uM by fluorescence assay. Summed up: as §1
Assay [11] addresses T2, Lysosomal acid glucosylceramidase (Homo sapiens). Put plainly: Binding affinity to GBA in human HeLa cell extract at 3 uM by fluorescence assay. It counts as cell-free. Summed up:
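300 ng Ceredase with increasing HeLa cell lysate (0.5 mg/mL stock; 0–40 µL) in 50 mM HEPES pH 6.1 with probe. UV 366 nm, 30 min, 4 °C. Then fluorescein-N3 click, SDS–PAGE, fluorescence scan and silver stain. Lysate prepared from 2.5×10^5 PBS-washed cells by detergent extraction; protein measured by BCA.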

Assay [12] can be described thus: Inhibition of Agrobacterium sp. beta-glucosidase.

Structures are written as SMILES. Activity calls are given as the source filed them. The rule behind the calls is not given here.

Data on six compounds can be found in ChEMBL document CHEMBL1157674, “Nanomolar affinity, iminosugar-based chemical probes for specific labeling of lysosomal glucocerebrosidase” (Bioorg Med Chem, 2010).

`C#CCOc1ccc(C(=O)c2ccc(O)cc2)cc1`: in assay [1], the result was Active.

Usually Ki stands for a dissociation constant, usually derived from enzyme kinetics or from competition with a known ligand. High values mean lower affinity, low ones higher affinity. Broadly, the IC50 is the concentration needed to halve the response being measured. Read a low IC50 as greater potency. For the compound `C#CCOc1ccc(C(=O)CCC(=O)NCCCN2C[C@H](O)[C@@H](O)[C@H](O)[C@H]2CO)cc1`, in assay [2], the affinity corresponds to a Ki of 6400 nM. The IC50 in [3] amounted to 75 nM; in assay [6] it was 1650 nM. The outcome in [4] was Active. Besides, the outcome in [5] was inactive.

`C#CCOc1ccc(C(=O)c2ccc(O[C@@H]3O[C@H](CO)[C@@H](O)[C@H](O)[C@H]3O)cc2)cc1`: the affinity in [2] corresponds to a Ki of 588000 nM. In addition, the result in [4], in [1], in assay [8], in [9] and in [10] was Active. Further, the outcome in [7] was inactive.

In the case of `C#CCOc1ccc(C(=O)c2ccc(C(=O)NCCCN3C[C@H](O)[C@@H](O)[C@H](O)[C@H]3CO)cc2)cc1`, in [2], the affinity, expressed as Ki, was 1300 nM. Further, the result in [11], in [4] and in assay [8] was Active. Also, the concentration for half-maximal inhibition (IC50) was 20 nM in [3] and 350 nM in assay [6]. In addition, the result in assay [7] was inactive.

The compound `OC[C@H]1NC[C@H](O)[C@@H](O)[C@@H]1O` [DUVOGLUSTAT] came in with an inhibition constant (Ki) in [2] of 167000 nM.

In turn, `CN(C)c1cccc2c(S(=O)(=O)NC[C@H]3N[C@H](CO)[C@@H](O)[C@@H]3O)cccc12` gave a Ki in assay [12] of 2 nM.
